Values after ≈ are worked out from the molar mass of the structure shown.
How the values were obtained:
Assay type in all cases: functional
[1] = test system: Escherichia coli; test: Antibacterial activity was determined against Gram-negative Escherichia coli Vogel bacteria
Procedure, shortened: (§1)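 MICs, in micrograms per milliliter, were determined by standard microtitration (microdilution) techniques against each listed Gram-negative and Gram-positive strain.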

[2] = test system: Enterobacter cloacae; test: Antibacterial activity was determined against Gram-negative Enterobacter cloacae HA2646 bacteria; procedure, shortened: as §1
[3] = test system: Escherichia coli; test: Antibacterial activity was determined against Gram-negative Escherichia coli H560 bacteria; procedure, shortened: as §1
[4] = test system: Escherichia coli; test: Gyrase-drug induced cleavage against Escherichia coli
Procedure, shortened: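 Compounds were tested for induction of DNA gyrase-mediated cleavage. The value is the minimum drug concentration giving linear DNA at an intensity matching that produced by oxolinic acid at 10 μg/mL.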

[5] = test system: Klebsiella pneumoniae; test: Antibacterial activity was determined against Gram-negative Klebsiella pneumoniae MGH-2 bacteria; procedure, shortened: as §1
[6] = test system: Providencia rettgeri; test: Antibacterial activity was determined against Gram-negative Providencia rettgeri H1771 bacteria; procedure, shortened: as §1
[7] = test system: Pseudomonas aeruginosa; test: Antibacterial activity was determined against Gram-negative Pseudomonas aeruginosa UI-18 bacteria; procedure, shortened: as §1
[8] = test system: Staphylococcus aureus; test: Antibacterial activity was determined against Gram-positive Staphylococcus aureus H228 bacteria; details: in the assay text read “Gram-positive” for “Gram-negative”; procedure, shortened: as §1
[9] = test system: Staphylococcus aureus; test: Antibacterial activity was determined against Gram-positive Staphylococcus aureus UC-76 bacteria; details: in the assay text read “Gram-positive” for “Gram-negative”; procedure, shortened: as §1
[10] = test system: Streptococcus pneumoniae; test: Antibacterial activity was determined against Gram-positive Streptococcus pneumoniae SV-1 bacteria; procedure, shortened: as §1
[11] = test system: Streptococcus pyogenes; test: Antibacterial activity was determined against Gram-positive Streptococcus pyogenes C203 bacteria; procedure, shortened: as §1
[12] = test system: Enterococcus faecalis; test: Antibacterial activity was determined against Gram-positive Streptococcus faecalis MGH-2 bacteria; procedure, shortened: as §1
[13] = test system: Escherichia coli; test: Protective dose against Escherichia coli H560 bacteria; details: read-out: PD50
Procedure, shortened: (§2)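 Acute lethal systemic infection model in female Charles River CD-1 mice. The value is the median protective dose (PD50, mg/kg), defined as the dose needed to protect 50% of mice from the lethal infection.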

[14] = test system: Streptococcus pneumoniae; test: Protective dose against Streptococcus pneumonia bacteria; details: read-out: PD50; procedure, shortened: as §2
[15] = test system: Streptococcus pyogenes; test: Protective dose against Streptococcus pyogenes bacteria; details: read-out: PD50; procedure, shortened: as §2
[16] = test system: Streptococcus pneumoniae; test: Protective dose against Streptococcus pneumoniae bacteria; details: read-out: PD50; procedure, shortened: as §2

Row | Structure (SMILES) | MIC [1] | MIC [2] | MIC [3] | MEC [4] | MIC [5] | MIC [6] | MIC [7] | MIC [8] | MIC [9] | MIC [10] | MIC [11] | MIC [12] | ED50 [13] | ED50 [14] | ED50 [15] | ED50 [16]
1 | CC1(N)CCN(c2c(F)cc3c(=O)c(C(=O)O)cn(C4CC4)c3c2F)C1 (stereo not drawn) | 0.2 µg/mL (≈ 0.55 µM) | 0.2 µg/mL (≈ 0.55 µM) | 0.2 µg/mL (≈ 0.55 µM) | 0.8 µg/mL | 0.4 µg/mL (≈ 1.1 µM) | 0.8 µg/mL (≈ 2.2 µM) | 3.1 µg/mL (≈ 8.53 µM) | 0.8 µg/mL (≈ 2.2 µM) | 0.2 µg/mL (≈ 0.55 µM) | 0.8 µg/mL (≈ 2.2 µM) | 0.8 µg/mL (≈ 2.2 µM) | 1.6 µg/mL (≈ 4.4 µM) |  |  |  | 
2 | NC1CCN(c2c(F)cc3c(=O)c(C(=O)O)cn(C4CC4)c3c2F)C1 (stereo not drawn) | 0.013 µg/mL (≈ 0.0372 µM) | 0.025 µg/mL (≈ 0.0716 µM) | 0.006 µg/mL (≈ 0.0172 µM) | 0.1 µg/mL | 0.025 µg/mL (≈ 0.0716 µM) | 0.05 µg/mL (≈ 0.143 µM) | 0.1 µg/mL (≈ 0.286 µM) | 0.05 µg/mL (≈ 0.143 µM) | 0.025 µg/mL (≈ 0.0716 µM) | 0.05 µg/mL (≈ 0.143 µM) | 0.05 µg/mL (≈ 0.143 µM) | 0.05 µg/mL (≈ 0.143 µM) | 1 mg/kg | 15 mg/kg | 7.5 mg/kg | 
3 | CN(C)CC1(c2ccccc2)CCN(c2c(F)cc3c(=O)c(C(=O)O)cn(C4CC4)c3c2F)C1 (stereo not drawn) | 0.05 µg/mL (≈ 0.107 µM) | 0.05 µg/mL (≈ 0.107 µM) | 0.013 µg/mL (≈ 0.0278 µM) | 2.62 µg/mL | 0.1 µg/mL (≈ 0.214 µM) | 0.1 µg/mL (≈ 0.214 µM) | 0.4 µg/mL (≈ 0.856 µM) | 0.05 µg/mL (≈ 0.107 µM) | 0.05 µg/mL (≈ 0.107 µM) | 0.006 µg/mL (≈ 0.0128 µM) | 0.025 µg/mL (≈ 0.0535 µM) | 0.05 µg/mL (≈ 0.107 µM) | 50 mg/kg |  |  | 
4 | NCC1CCN(c2c(F)cc3c(=O)c(C(=O)O)cn(C4CC4)c3c2F)C1 (stereo not drawn) | 0.025 µg/mL (≈ 0.0688 µM) | 0.05 µg/mL (≈ 0.138 µM) | 0.006 µg/mL (≈ 0.0165 µM) | 0.25 µg/mL | 0.05 µg/mL (≈ 0.138 µM) | 0.1 µg/mL (≈ 0.275 µM) | 0.2 µg/mL (≈ 0.55 µM) | 0.025 µg/mL (≈ 0.0688 µM) | 0.003 µg/mL (≈ 0.00826 µM) | 0.006 µg/mL (≈ 0.0165 µM) | 0.013 µg/mL (≈ 0.0358 µM) | 0.025 µg/mL (≈ 0.0688 µM) | 6 mg/kg | 10 mg/kg | 4 mg/kg | 
5 | NCC1(c2ccccc2)CCN(c2c(F)cc3c(=O)c(C(=O)O)cn(C4CC4)c3c2F)C1 (stereo not drawn) | 0.05 µg/mL (≈ 0.114 µM) | 0.05 µg/mL (≈ 0.114 µM) | 0.013 µg/mL (≈ 0.0296 µM) | 2.62 µg/mL | 0.1 µg/mL (≈ 0.228 µM) | 0.2 µg/mL (≈ 0.455 µM) | 0.8 µg/mL (≈ 1.82 µM) | 0.025 µg/mL (≈ 0.0569 µM) | 0.013 µg/mL (≈ 0.0296 µM) | 0.013 µg/mL (≈ 0.0296 µM) | 0.05 µg/mL (≈ 0.114 µM) | 0.05 µg/mL (≈ 0.114 µM) | 14 mg/kg |  | 21 mg/kg | 
6 | NC1(c2ccccc2)CCN(c2c(F)cc3c(=O)c(C(=O)O)cn(C4CC4)c3c2F)C1 (stereo not drawn) | 0.025 µg/mL (≈ 0.0588 µM) | 0.006 µg/mL (≈ 0.0141 µM) | 0.013 µg/mL (≈ 0.0306 µM) | 0.55 µg/mL | 0.05 µg/mL (≈ 0.118 µM) | 0.05 µg/mL (≈ 0.118 µM) | 0.2 µg/mL (≈ 0.47 µM) | 0.013 µg/mL (≈ 0.0306 µM) | 0.006 µg/mL (≈ 0.0141 µM) | 0.013 µg/mL (≈ 0.0306 µM) | 0.05 µg/mL (≈ 0.118 µM) | 0.05 µg/mL (≈ 0.118 µM) | 12 mg/kg |  | 12 mg/kg | 
7 | CCNCC1(c2ccccc2)CCN(c2c(F)cc3c(=O)c(C(=O)O)cn(C4CC4)c3c2F)C1 (stereo not drawn) | 0.4 µg/mL (≈ 0.856 µM) | 0.8 µg/mL (≈ 1.71 µM) | 0.1 µg/mL (≈ 0.214 µM) | 2.62 µg/mL | 0.8 µg/mL (≈ 1.71 µM) | 1.6 µg/mL (≈ 3.42 µM) | 3.1 µg/mL (≈ 6.63 µM) | 0.1 µg/mL (≈ 0.214 µM) | 0.05 µg/mL (≈ 0.107 µM) | 0.025 µg/mL (≈ 0.0535 µM) | 0.1 µg/mL (≈ 0.214 µM) | 0.2 µg/mL (≈ 0.428 µM) | 37 mg/kg |  |  | 
8 | NCC1CN(c2c(F)cc3c(=O)c(C(=O)O)cn(C4CC4)c3c2F)CC1c1ccccc1 (stereo not drawn) | 0.1 µg/mL (≈ 0.228 µM) | 0.2 µg/mL (≈ 0.455 µM) | 0.013 µg/mL (≈ 0.0296 µM) | 2.62 µg/mL | 0.1 µg/mL (≈ 0.228 µM) | 0.4 µg/mL (≈ 0.91 µM) | 1.6 µg/mL (≈ 3.64 µM) | 0.013 µg/mL (≈ 0.0296 µM) | 0.006 µg/mL (≈ 0.0137 µM) | 0.006 µg/mL (≈ 0.0137 µM) | 0.013 µg/mL (≈ 0.0296 µM) | 0.013 µg/mL (≈ 0.0296 µM) | 27 mg/kg |  | 11 mg/kg | 25 mg/kg
9 | CC1(CN)CCN(c2c(F)cc3c(=O)c(C(=O)O)cn(C4CC4)c3c2F)C1 (stereo not drawn) | 0.05 µg/mL (≈ 0.132 µM) | 0.025 µg/mL (≈ 0.0662 µM) | 0.013 µg/mL (≈ 0.0344 µM) | 2.62 µg/mL | 0.1 µg/mL (≈ 0.265 µM) | 0.2 µg/mL (≈ 0.53 µM) | 0.4 µg/mL (≈ 1.06 µM) | 0.013 µg/mL (≈ 0.0344 µM) | 0.003 µg/mL (≈ 0.00795 µM) | 0.006 µg/mL (≈ 0.0159 µM) | 0.025 µg/mL (≈ 0.0662 µM) | 0.013 µg/mL (≈ 0.0344 µM) | 2.1 mg/kg | 5 mg/kg | 9 mg/kg | 
10 | NC1CN(c2c(F)cc3c(=O)c(C(=O)O)cn(C4CC4)c3c2F)CC1c1ccccc1 (stereo not drawn) | 0.1 µg/mL (≈ 0.235 µM) | 0.2 µg/mL (≈ 0.47 µM) | 0.025 µg/mL (≈ 0.0588 µM) | 2.75 µg/mL | 0.2 µg/mL (≈ 0.47 µM) | 0.4 µg/mL (≈ 0.94 µM) | 1.6 µg/mL (≈ 3.76 µM) | 0.05 µg/mL (≈ 0.118 µM) | 0.025 µg/mL (≈ 0.0588 µM) | 0.1 µg/mL (≈ 0.235 µM) | 0.1 µg/mL (≈ 0.235 µM) | 0.1 µg/mL (≈ 0.235 µM) |  |  |  | 

From ChEMBL document CHEMBL1125100, “New quinolone antibacterial agents. Synthesis and biological activity of 7-(3,3- or 3,4-disubstituted-1-pyrrolidinyl)quinoline-3-carboxylic acids” (1990)
